This note sets out measurements from ChEMBL document CHEMBL3616457, “Synthesis and biological evaluation of new symmetric curcumin derivatives” (Bioorg Med Chem Lett, 2015).

In brackets after ≈: the same amount, converted by molar mass. Activity calls are given as the source filed them. The rule behind the calls is not given here.

Series [1] is described as follows: Antioxidant activity assessed as H2O2 scavenging activity. In kind it is physicochemical. In a few lines:
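H2O2 prepared at 2.0 mM in 0.2 M phosphate buffer pH 7.4. Compounds at 10–50 μg/mL added to 0.6 mL of this solution and made up to 4 mL with buffer. H2O2 absorbance read at 230 nm against a buffer blank. % inhibition = [(blank−test)/blank]×100, IC50 derived from the concentration series.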

The nature of series [2]: Antioxidant activity assessed as DPPH radical scavenging activity. The class given is physicochemical. The gist of the method:
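DPPH stock 0.1 mmol in DMSO. 1 mL sample diluted with 2 mL DMSO, mixed with 2 mL DPPH stock, absorbance at 517 nm. Tested at 10–50 μg/mL. % inhibition = [(blank−test)/blank]×100, IC50 derived from the concentration series. Run twice.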
For orientation: DPPH is a stable violet radical that fades when it is reduced.

In the next series the test system is A549. Nature of the series: Cytotoxicity against human A549 cells at 1 to 500 ug/ml incubated for 24 hrs by MTT assay. The class given is functional, cell-based. In a few lines: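 A549 lung cancer cells grown in MEM with 10% FBS, penicillin and streptomycin, at 37 °C under 5% CO2. Compounds made up at 2 mg/mL in DMSO, filter-sterilized, diluted in medium to 1, 10, 50, 100 and 500 μg/mL. Exposure 24 h, 0.1% DMSO control. MTT (5 mg/mL stock) added for 4 h, formazan dissolved in DMSO, read at 545 nm. Triplicate.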
Background: Tetrazolium assays rely on reduction of a dye to a coloured formazan, in cell work by metabolically active cells.

Series [3] is described as follows: Anti-inflammatory activity assessed as inhibition of bovine serum albumin denaturation at 10 to 500 ug/ml incubated for 15 mins at 37 degC. In kind it is functional. In a few lines: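 Compounds dissolved in minimal DMF, diluted in 0.2 M phosphate buffer pH 7.4 (final DMF <2.5%). 4 mL test solution mixed with 1 mL of 1 mM albumin and held 15 min at 37 °C, then heated 15 min at 70 °C to denature. After cooling, turbidity read at 660 nm. % inhibition calculated against a no-drug control.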

As to `O=C1O[C@H]([C@@H](O)CO)C(O)=C1O` [ASCORBIC ACID], the IC50 (in general, the concentration at which inhibition is half-maximal) in series [1] is 67.54 µg/mL (≈ 383 µM); in series [2], 32.74 µg/mL (≈ 186 µM).
As for `COc1cc(/C=C/C(=O)/C=C(O)/C=C/c2ccc(OCC(=O)Nc3cccc4ccccc34)c(OC)c2)ccc1OCC(=O)Nc1cccc2ccccc12`, the results for the IC50 in series [1] and in series [2] were 41.4 µg/mL (≈ 56.3 µM) and 12.65 µg/mL (≈ 17.2 µM), respectively. Moreover, the outcome in the series on A549 was Active.
Regarding `COc1cc(/C=C/C(=O)/C=C(O)/C=C/c2ccc(OCC(=O)Nc3ccc(F)cc3)c(OC)c2)ccc1OCC(=O)Nc1ccc(F)cc1`, the IC50 is 70.51 µg/mL (≈ 105 µM) in series [1] and 24.26 µg/mL (≈ 36.2 µM) in series [2]. Besides, in series [3], the inhibition result is “Active”. The outcome with A549 was Active.
Turning to `COc1cc(/C=C/C(=O)CC(=O)/C=C/c2ccc(O)c(OC)c2)ccc1O` [CURCUMIN], the half-maximal inhibitory concentration (IC50) in series [1] was 34.71 µg/mL (≈ 94.2 µM); in series [2] it was 14.83 µg/mL (≈ 40.3 µM). Further, the inhibition result in series [3] is “Active”. For the same compound, the outcome in the series on A549 was Active.
Turning to `COc1cc(/C=C/C(=O)/C=C(O)/C=C/c2ccc(OCC(=O)Nc3ccc(C)cc3)c(OC)c2)ccc1OCC(=O)Nc1ccc(C)cc1`, the half-inhibitory concentration (IC50) in series [1] was found to be 61.98 µg/mL (≈ 93.5 µM); in series [2], 22.85 µg/mL (≈ 34.5 µM). Further, the inhibition result in series [3] was “Active”. In the series on A549, the result was Active.
For the compound `COc1cc(/C=C/C(=O)/C=C(O)/C=C/c2ccc(OCC(=O)NC3CCCCC3)c(OC)c2)ccc1OCC(=O)NC1CCCCC1`, the results for the IC50 in series [1] and in series [2] were 26.14 µg/mL (≈ 40.4 µM) and 16 µg/mL (≈ 24.7 µM), respectively. In addition, the inhibition result in series [3] is “Active”. The result in the series with A549 was Active.
Regarding `COc1cc(/C=C/C(=O)/C=C(O)/C=C/c2ccc(OCC(=O)N(C)c3ccccc3)c(OC)c2)ccc1OCC(=O)N(C)c1ccccc1`, the IC50 in series [1] worked out at 63.21 µg/mL (≈ 95.4 µM); in series [2], 12.05 µg/mL (≈ 18.2 µM). Besides, the inhibition result in series [3] was “Active”. Also, the outcome in the series with A549 was Active.
As to `O=C(O)Cc1ccccc1Nc1c(Cl)cccc1Cl`, the inhibition result in series [3] is “Active”.
As for `COc1cc(/C=C/C(=O)/C=C(O)/C=C/c2ccc(OCC(=O)Nc3ccc(Cl)cc3)c(OC)c2)ccc1OCC(=O)Nc1ccc(Cl)cc1`, the IC50 in series [1] is 65.4 µg/mL (≈ 93 µM); in series [2] it was 12.92 µg/mL (≈ 18.4 µM). Moreover, in the series with A549, the outcome was Active.
Consider `CCN(CC)C(=O)COc1ccc(/C=C/C(=O)/C=C(O)/C=C/c2ccc(OCC(=O)N(CC)CC)c(OC)c2)cc1OC`, for which the IC50 in series [1] worked out at 68.16 µg/mL (≈ 115 µM); in series [2], 19.68 µg/mL (≈ 33.1 µM). Besides, the inhibition entry in series [3] is “Active”. In addition, the result with A549 was Active.
As to `COc1cc(/C=C/C(=O)/C=C(O)/C=C/c2ccc(OCC(=O)Nc3ccccc3)c(OC)c2)ccc1OCC(=O)Nc1ccccc1`, the half-maximal inhibitory concentration (IC50) in series [1] stood at 63.7 µg/mL (≈ 100 µM); in series [2], 23.77 µg/mL (≈ 37.5 µM). In addition, the inhibition result in series [3] is “Active”. Further, the result in the series on A549 was Active.
